Measurements reported in ChEMBL document CHEMBL2169769, “Synthesis and biological characterization of protease-activated prodrugs of doxazolidine” (J Med Chem, 2012).

Key:
BXPC-3 = test: Cytotoxicity against human BxPC3 cells incubated for 24 hrs measured after 5 days; format: functional, cell-based
How it was run: (§1)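 Cells seeded 1000/well, adhered overnight, then serum-free medium with or without plasmin, trypsin, cathepsin B or papain (0.2 U/well), aprotinin (5 µM) or protease inhibitor cocktail (1X). Prodrug 2000–1 nM final, 24 h; then complete medium up to 5 days or control 80% confluence. Formalin fixed, crystal violet, A582; % of control fit to variable-slope sigmoid for IC50.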

[1] = target: Plasminogen (Homo sapiens) (UniProt P00747); test: Activity of human plasmin assessed as enzyme catalytic efficiency for compound hydrolysis at 50 uM at pH 7.4 in PBS buffer by RP-HPLC
Plasminogen (Homo sapiens), sequence (P00747 97-580 limits assumed): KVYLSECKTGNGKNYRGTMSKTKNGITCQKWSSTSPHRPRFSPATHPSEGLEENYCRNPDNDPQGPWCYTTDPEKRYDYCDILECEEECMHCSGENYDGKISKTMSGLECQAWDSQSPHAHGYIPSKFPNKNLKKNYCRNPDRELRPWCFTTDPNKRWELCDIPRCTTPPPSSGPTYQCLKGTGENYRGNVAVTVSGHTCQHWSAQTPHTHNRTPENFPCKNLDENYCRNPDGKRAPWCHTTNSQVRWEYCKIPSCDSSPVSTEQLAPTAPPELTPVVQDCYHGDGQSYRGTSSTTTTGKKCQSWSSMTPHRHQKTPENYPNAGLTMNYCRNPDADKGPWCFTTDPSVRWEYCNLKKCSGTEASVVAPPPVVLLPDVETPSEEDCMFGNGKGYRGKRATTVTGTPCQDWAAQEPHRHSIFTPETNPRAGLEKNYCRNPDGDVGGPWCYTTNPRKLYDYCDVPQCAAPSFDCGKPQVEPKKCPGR
Plasminogen (Homo sapiens), sequence (P00747 581-810 limits assumed): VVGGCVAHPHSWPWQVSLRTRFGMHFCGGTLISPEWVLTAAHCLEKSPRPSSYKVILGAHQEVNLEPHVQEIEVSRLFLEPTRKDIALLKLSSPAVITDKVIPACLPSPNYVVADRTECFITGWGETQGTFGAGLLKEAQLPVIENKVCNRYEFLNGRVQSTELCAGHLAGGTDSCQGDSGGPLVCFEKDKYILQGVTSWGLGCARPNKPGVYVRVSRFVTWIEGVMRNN
How it was run: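 Michaelis-Menten kinetics, substrate 10–400 µM at 37 °C. Plasmin: 0.2 U, PBS pH 7.4, 4 min. Cathepsin B: 0.08 U, PBS-NAC pH 6.5, 20 min. Quenched with equal volume ethanol, −20 °C ≥2 h, centrifuged, supernatant RP-HPLC at 480 nm. Rates (µM/min) fit by non-linear least squares; triplicates.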

HEK-293T [2] = test: Cytotoxicity against human HEK293T cells incubated for 24 hrs measured after 5 days in presence of 0.2 U human plasmin; format: cell-based; how it was run: as §1
[3] = Cytotoxicity against human L3.5 cells incubated for 24 hrs measured after 5 day; format: functional, cell-based; how it was run: as §1
Plasma = test: Stability in human plasma assessed as doxorubicin production at 50 uM incubated over 24 hrs by RP-HPLC; format: ADME, cell-free
How it was run: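 Prodrug diluted to 50 µM final in undiluted plasma from healthy human donors, 37 °C for 24 h. Aliquots at 0.25, 1, 3, 8, 12 and 24 h were quenched with equal-volume ethanol and held at −20 °C overnight; protein was spun out. Supernatant run on RP-HPLC; percent prodrug and dox taken from relative 480 nm absorbance, counting all 480 nm species; triplicate.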

[4] = Cytotoxicity against human L3.5.cells incubated for 24 hrs measured after 5 days in presence of 0.2 U human plasmin; format: functional, cell-based; how it was run: as §1
HEK-293T [5] = test: Cytotoxicity against human HEK293T cells incubated for 24 hrs measured after 5 day; format: cell-based; how it was run: as §1
[6] = Cytotoxicity against doxorubicin-resistant human NCI-ADR-RES cells incubated for 24 hrs measured after 5 day; format: functional, cell-based; how it was run: as §1
Homo sapiens = organism: Homo sapiens; test: Selectivity ratio of catalytic efficiency of human plasmin to catalytic efficiency of human cathepsin B
How it was run: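 Michaelis–Menten kinetics with human enzymes and substrate at 10–400 µM, 37 °C. Plasmin: 0.2 U in PBS pH 7.4 for 4 min. Cathepsin B: 0.08 U in PBS with 10 mM N-acetylcysteine, pH 6.5, for 20 min. Quenched with ethanol, held at −20 °C ≥2 h, centrifuged. Dox release read by RP-HPLC at 480 nm. Rates (µM/min) fit by non-linear least squares; triplicate.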

MCF7 [7] = test: Cytotoxicity against human MCF7 cells incubated for 24 hrs measured after 5 days in presence of 0.2 U cathepsin B; format: functional, cell-based; how it was run: as §1
[8] = Cytotoxicity against human L3.3 cells incubated for 24 hrs measured after 5 day; format: functional, cell-based; how it was run: as §1
MCF7 [9] = test: Cytotoxicity against human MCF7 cells incubated for 24 hrs measured after 5 days in presence of 0.2 U trypsin; format: functional, cell-based; how it was run: as §1
[10] = Cytotoxicity against human L3.6PL cells incubated for 24 hrs measured after 5 days in presence of 0.2 U human plasmin; format: functional, cell-based; how it was run: as §1
[11] = target: Plasminogen (Homo sapiens) (UniProt P00747); test: Activity of human plasmin assessed as compound hydrolysis measuring enzyme specific activity at 50 uM at pH 7.4 in PBS buffer by RP-HPLC
How it was run: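 Specific activity from hydrolysis time courses at 37 °C with 50 µM substrate. Plasmin in PBS pH 7.4; cathepsin B diluted two-fold in PBS-NAC, reacted in PBS-NAC (10 mM N-acetylcysteine) pH 6.5. Ethanol-quenched aliquots, protein precipitated at −20 °C, RP-HPLC at 480 nm tracking dox release. Linear least-squares slope used; 1 U = 1 µM substrate hydrolysed per min.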

[12] = Cytotoxicity against doxorubicin-resistant human NCI-ADR-RES.cells incubated for 24 hrs measured after 5 days in presence of 0.2 U human plasmin; format: functional, cell-based; how it was run: as §1
SHP77 [13] = test: Cytotoxicity against doxorubicin-resistant human SHP77 cells incubated for 24 hrs measured after 5 days in presence of 0.2 U human plasmin; format: functional, cell-based; how it was run: as §1
SHP77 [14] = test: Cytotoxicity against human doxorubicin-resistant SHP77 cells incubated for 24 hrs measured after 5 days; format: functional, cell-based; how it was run: as §1
MIA PaCa-2 [15] = test: Cytotoxicity against human MIAPaCa2 cells incubated for 24 hrs measured after 5 days in presence of 0.2 U trypsin; format: functional, cell-based; how it was run: as §1
[16] = Cytotoxicity against human L3.3 cells incubated for 24 hrs measured after 5 days in presence of 0.2 U human plasmin; format: functional, cell-based; how it was run: as §1
MIA PaCa-2 [17] = test: Cytotoxicity against human MIAPaCa2 cells incubated for 24 hrs measured after 5 days in presence of complete protease inhibitor cocktail; format: functional, cell-based; how it was run: as §1

Q: What does the source list for `COc1cccc2c1C(=O)c1c(O)c3c(c(O)c1C2=O)C[C@@](O)(C(=O)CO)C[C@@H]3O[C@H]1C[C@H]2[C@H](OCN2C(=O)OCc2ccc(NC(=O)[C@H](CCCCN)NC(=O)[C@H](Cc3ccccc3)NC(=O)[C@@H](C)NC(=O)CNC(C)=O)cc2)[C@H](C)O1.O=P(O)(O)O`?
A: IC50 (BXPC-3): 1000 nM; Activity [1]: 1.43 ×10⁴ /M/s; IC50 (HEK-293T [2]): 3.02 nM; IC50 [3]: 224 nM; Stability (Plasma): Stable; IC50 [4]: 2.63 nM; IC50 (HEK-293T [5]): 200 nM; IC50 [6]: 912 nM; Ratio (Homo sapiens): > 3; IC50 (MCF7 [7]): 120 nM; IC50 [8]: 251 nM; IC50 (MCF7 [9]): 31.6 nM; IC50 [10]: 3.16 nM; Activity [11]: 1940 U/mg; IC50 [12]: 11.7 nM; IC50 (SHP77 [13]): 29.5 nM; IC50 (SHP77 [14]): 1580 nM; IC50 (MIA PaCa-2 [15]): 26.3 nM; IC50 [16]: 3.98 nM; IC50 (MIA PaCa-2 [17]): 398 nM
